Converted amounts (≈) assume the structure as drawn.
Experiments:
[1] = system: Vero; experiment: Cytotoxicity against African green monkey Vero cells by SRB assay; assay type: cell-based; conditions: Chlorocebus sabaeus
How it was run: (§1)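 Colorimetric cytotoxicity assay run on oral human epidermal carcinoma (KB), human breast cancer (BC), human small-cell lung cancer (NCI-H187) and African green monkey kidney fibroblast (Vero) cells. IC50 values are reported in µM.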

[2] = system: Mycobacterium tuberculosis; experiment: Antituberculosis activity against Mycobacterium tuberculosis H37Ra after 4 days by Alamar blue assay; assay type: functional; conditions: 96 h
How it was run: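 Microplate resazurin (Alamar Blue) growth-inhibition assay against M. tuberculosis H37Ra; MIC taken as the lowest concentration giving ≥90% growth inhibition.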

[3] = system: NCI-H187; experiment: Cytotoxicity against human NCI-H187 cells by SRB assay; assay type: functional, cell-based; how it was run: as §1
[4] = Cytotoxicity against human BC cells by SRB assay; assay type: functional, cell-based; how it was run: as §1
[5] = system: KB; experiment: Cytotoxicity against human KB cells by SRB assay; assay type: functional, cell-based; how it was run: as §1
[6] = system: Human alphaherpesvirus 1; experiment: Antiviral activity against Herpes simplex virus type 1; assay type: functional, organism-based
How it was run: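 HSV-1 antiviral activity read out by a colorimetric method, with IC50 values in µM.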

C[C@H]1CC[C@H]2[C@@H](C=C[C@@H]3COC(=O)[C@](O)(CO)[C@@]32C)C1 [OBLONGOLIDE W2]
IC50 [1]: > 178 µM | MIC [2]: > 178 µM | IC50 [3]: > 71 µM | IC50 [4]: > 71 µM | IC50 [5]: > 71 µM

C[C@H]1CC[C@H]2[C@@H](C=C[C@]3(O)COC(=O)[C@]23C)C1 [OBLONGOLIDE C]
IC50 [1]: > 212 µM | MIC [2]: > 212 µM | IC50 [3]: > 85 µM | IC50 [4]: > 85 µM | IC50 [5]: > 85 µM

COc1cccc2c1C(=O)c1c(O)c3c(c(O)c1C2=O)C[C@@](O)(C(=O)CO)C[C@@H]3O[C@H]1C[C@H](N)[C@H](O)[C@H](C)O1 [DOXORUBICIN]
IC50 [3]: 0.08 µM | IC50 [5]: 0.24 µM

C[C@H]1CC[C@H]2[C@@H](C=C[C@@H]3COC(=O)[C@@](O)(CO)[C@@]32C)C1 [OBLONGOLIDE W1]
IC50 [1]: > 178 µM | MIC [2]: 178 µM (≈ 49.9 µg/mL) | IC50 [3]: > 71 µM | IC50 [4]: > 71 µM | IC50 [5]: > 71 µM

CC(=O)[C@@]1(OCCc2ccccc2)OC[C@H]2C=C[C@H]3C[C@@H](C)CC[C@@H]3[C@]21C [OBLONGOLIDE Z]
IC50 [1]: 60 µM | MIC [2]: > 136 µM | IC50 [3]: 32 µM | IC50 [4]: 26 µM | IC50 [5]: 37 µM

Cc1ccc(O)c2c1C[C@@H](C)OC2=O
IC50 [1]: > 260 µM | MIC [2]: > 260 µM | IC50 [3]: > 104 µM | IC50 [4]: > 104 µM | IC50 [5]: > 104 µM

NNC(=O)c1ccncc1 [ISONIAZID]
MIC [2]: 0.36 µM (≈ 0.0494 µg/mL)

C[C@H]1CC[C@H]2[C@@H](C=C[C@@H]3CO[C@](C)(O)C(=O)[C@@]32C)C1 [OBLONGOLIDE T]
IC50 [1]: > 189 µM | MIC [2]: > 189 µM | IC50 [3]: > 76 µM | IC50 [4]: > 76 µM | IC50 [5]: > 76 µM

CO[C@]1(C(C)=O)OC[C@H]2C=C[C@H]3C[C@@H](C)CC[C@@H]3[C@]21C [OBLONGOLIDE Y]
IC50 [1]: > 180 µM | MIC [2]: > 180 µM | IC50 [3]: > 72 µM | IC50 [4]: 48 µM | IC50 [5]: > 72 µM

C[C@H]1CC[C@H]2[C@@H](C=C[C@@H]3CO[C@@](O)(CO)C(=O)[C@@]32C)C1 [OBLONGOLIDE X]
IC50 [1]: 96 µM | MIC [2]: > 178 µM | IC50 [3]: > 71 µM | IC50 [4]: > 71 µM | IC50 [5]: > 71 µM

Nc1nc2c(ncn2COCCO)c(=O)[nH]1 [ACYCLOVIR]
IC50 [6]: 13 µM

C[C@H]1CC[C@H]2[C@@H](C=C[C@@H]3[C@@H](O)O[C@@H](CO)C(=O)[C@@]32C)C1
IC50 [1]: > 178 µM | MIC [2]: > 178 µM | IC50 [3]: > 71 µM | IC50 [4]: > 71 µM | IC50 [5]: > 71 µM

Cc1c2ccncc2c(C)c2c1[nH]c1ccccc12 [ELLIPTECINE]
IC50 [1]: 1.75 µM

C[C@H]1CC[C@H]2[C@@H](C=C[C@@H]3COC(=O)[C@@]32C)C1 [OBLONGOLIDE]
IC50 [1]: > 227 µM | MIC [2]: 227 µM (≈ 50 µg/mL) | IC50 [3]: > 91 µM | IC50 [4]: > 91 µM | IC50 [5]: > 91 µM

C[C@H]1CC[C@H]2[C@H](C1)[C@@H]1O[C@@H]1[C@@H]1COC(=O)[C@]21C [OBLONGOLIDE Q]
IC50 [1]: > 212 µM | MIC [2]: > 212 µM | IC50 [3]: > 85 µM | IC50 [4]: > 85 µM | IC50 [5]: > 85 µM

— ChEMBL document CHEMBL1154864, “Oblongolides from the endophytic fungus Phomopsis sp. BCC 9789” (J Nat Prod, 2010)
